Ten compounds from ChEMBL document CHEMBL3758117, “Discovery of indeno[1,2-b]quinoxaline derivatives as potential anticancer agents” (Eur J Med Chem, 2016) can be followed below.

Structures are written as SMILES. Active and inactive are the calls of the source. The rule behind the calls is not given here.

The test system of assay [1] is Escherichia coli. Kind of assay: Binding affinity to Escherichia coli negative supercoiled pBR322 DNA at 10 uM after 12 hrs by ethidium bromide staining based agarose gel electrophoresis. The gist of the method: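 Negatively supercoiled pBR322 (400 ng) in TE buffer pH 8.0 was incubated with compound at 10 μM for 12 h at room temperature. Loading buffer with sarkosyl was added. Samples were run on 1% agarose at 6 V/cm for 2.5 h in TAE pH 8.5, stained with ethidium bromide and photographed under UV.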

The test system of assay [2] is MDA-MB-231. Nature of the assay: Antiproliferative activity against human MDA-MB-231 cells after 72 hrs by XTT assay. The format is functional, cell-based. Conditions: MDA-MB-231, 72 h. A digest of the protocol:
(§1)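 Cells kept as monolayers in DMEM with 10% FBS, penicillin, streptomycin and amphotericin at 37°C, 5% CO2. Seeded at 5 x 10³ cells/well and exposed to compound for 72 h in medium with 10% FBS. XTT plus electron-coupling reagent added, 4 h at 37°C, absorbance read at 492 nm. Percent of control growth uses mean absorbance (n = 3). The 50% value is taken from the linear portion of the curve.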

Assay [3] can be described thus: Antiproliferative activity against human H1299 cells after 72 hrs by XTT assay. Conditions: NCI-H1299, 72 h. The class given is functional, cell-based. A digest of the protocol:
as §1

Assay [4] can be described thus: Antiproliferative activity against human PC3 cells after 72 hrs by XTT assay. The class given is functional, cell-based. Conditions: PC-3, 72 h. A digest of the protocol: as §1
Assay [5] can be described thus: Antiproliferative activity against human HuH7 cells after 72 hrs by XTT assay. The class given is functional, cell-based. Particulars: Huh-7, 72 h. The gist of the method: as §1
The subject of assay [6] is MRC5. Nature of the assay: Antiproliferative activity against human MRC5 cells after 72 hrs by XTT assay. The format is cell-based. Conditions: MRC5, 72 h. A digest of the protocol:
as §1

In assay [7] the test system is MRC5. Nature of the assay: Selectivity index, ratio of IC50 for human MRC5 cells to IC50 for human MDA-MB-231 cells. The format is functional.
Assay [8] in a line: Selectivity index, ratio of IC50 for human MRC5 cells to IC50 for human H1299 cells. The class given is functional.
The test system of assay [9] is MRC5. Kind of assay: Selectivity index, ratio of IC50 for human MRC5 cells to IC50 for human PC3 cells. The class given is functional.
In assay [10] the test system is Huh-7. Nature of the assay: Selectivity index, ratio of IC50 for human MRC5 cells to IC50 for human HuH7 cells. The class given is functional.
Assay [11] concerns the target T1, DNA topoisomerase 1 (Homo sapiens) (UniProt P11387).
T1 sequence (whole entry): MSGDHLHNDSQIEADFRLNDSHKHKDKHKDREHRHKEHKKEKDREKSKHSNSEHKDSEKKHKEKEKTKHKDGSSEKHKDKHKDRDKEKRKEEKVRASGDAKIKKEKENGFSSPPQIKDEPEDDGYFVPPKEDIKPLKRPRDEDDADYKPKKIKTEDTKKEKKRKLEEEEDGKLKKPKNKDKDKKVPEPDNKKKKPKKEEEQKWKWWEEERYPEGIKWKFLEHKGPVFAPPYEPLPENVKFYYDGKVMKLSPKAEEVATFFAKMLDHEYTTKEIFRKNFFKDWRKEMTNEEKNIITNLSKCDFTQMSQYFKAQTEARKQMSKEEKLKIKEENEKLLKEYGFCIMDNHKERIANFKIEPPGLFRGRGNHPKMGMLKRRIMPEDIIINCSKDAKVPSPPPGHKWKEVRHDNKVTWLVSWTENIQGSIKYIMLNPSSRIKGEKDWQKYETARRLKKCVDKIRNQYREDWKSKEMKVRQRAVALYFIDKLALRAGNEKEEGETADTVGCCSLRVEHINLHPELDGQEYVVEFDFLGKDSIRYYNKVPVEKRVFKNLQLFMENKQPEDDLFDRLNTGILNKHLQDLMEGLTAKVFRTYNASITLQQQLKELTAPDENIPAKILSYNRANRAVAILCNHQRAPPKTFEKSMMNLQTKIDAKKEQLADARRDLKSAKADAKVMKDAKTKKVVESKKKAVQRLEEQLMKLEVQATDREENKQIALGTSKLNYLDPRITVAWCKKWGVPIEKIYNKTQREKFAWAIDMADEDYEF
Kind of assay: Inhibition of human DNA topoisomerase 1-mediated relaxation of supercoiled pBR322 DNA at 100 uM after 30 mins by ethidium bromide staining based agarose gel electrophoresis. The gist of the method:
(§2)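 Human topo I or topo II (2 units) was reacted with 0.2 μg supercoiled pBR322 in 20 μl Tris-HCl pH 7.5 containing KCl, DTT, EDTA, MgCl2 and BSA, with DMSO held at 0.5%, for 30 min at 37°C. The reaction was stopped with SDS. Samples were run on 1% agarose in Tris-acetate/EDTA at 1.5 V/cm for 2-3 h and stained with ethidium bromide. Relaxation was quantified by densitometry of the supercoiled band area.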

Assay [12] addresses T1, DNA topoisomerase 1 (Homo sapiens). Nature of the assay: Inhibition of human DNA topoisomerase 1-mediated relaxation of supercoiled pBR322 DNA at 10 uM after 30 mins by ethidium bromide staining based agarose gel electrophoresis. The gist of the method: as §2
The target in assay [13] is DNA topoisomerase 2-alpha (Homo sapiens) (UniProt P11388). Nature of the assay: Inhibition of human DNA topoisomerase 2-mediated relaxation of supercoiled pBR322 DNA at 100 uM after 30 mins by ethidium bromide staining based agarose gel electrophoresis. A digest of the protocol:
as §2

Assay [14] has the same target. Nature of the assay: Inhibition of human DNA topoisomerase 2-mediated relaxation of supercoiled pBR322 DNA at 10 uM after 30 mins by ethidium bromide staining based agarose gel electrophoresis. The gist of the method: as §2

DNA topoisomerase 2-alpha (Homo sapiens), sequence (P11388 whole entry): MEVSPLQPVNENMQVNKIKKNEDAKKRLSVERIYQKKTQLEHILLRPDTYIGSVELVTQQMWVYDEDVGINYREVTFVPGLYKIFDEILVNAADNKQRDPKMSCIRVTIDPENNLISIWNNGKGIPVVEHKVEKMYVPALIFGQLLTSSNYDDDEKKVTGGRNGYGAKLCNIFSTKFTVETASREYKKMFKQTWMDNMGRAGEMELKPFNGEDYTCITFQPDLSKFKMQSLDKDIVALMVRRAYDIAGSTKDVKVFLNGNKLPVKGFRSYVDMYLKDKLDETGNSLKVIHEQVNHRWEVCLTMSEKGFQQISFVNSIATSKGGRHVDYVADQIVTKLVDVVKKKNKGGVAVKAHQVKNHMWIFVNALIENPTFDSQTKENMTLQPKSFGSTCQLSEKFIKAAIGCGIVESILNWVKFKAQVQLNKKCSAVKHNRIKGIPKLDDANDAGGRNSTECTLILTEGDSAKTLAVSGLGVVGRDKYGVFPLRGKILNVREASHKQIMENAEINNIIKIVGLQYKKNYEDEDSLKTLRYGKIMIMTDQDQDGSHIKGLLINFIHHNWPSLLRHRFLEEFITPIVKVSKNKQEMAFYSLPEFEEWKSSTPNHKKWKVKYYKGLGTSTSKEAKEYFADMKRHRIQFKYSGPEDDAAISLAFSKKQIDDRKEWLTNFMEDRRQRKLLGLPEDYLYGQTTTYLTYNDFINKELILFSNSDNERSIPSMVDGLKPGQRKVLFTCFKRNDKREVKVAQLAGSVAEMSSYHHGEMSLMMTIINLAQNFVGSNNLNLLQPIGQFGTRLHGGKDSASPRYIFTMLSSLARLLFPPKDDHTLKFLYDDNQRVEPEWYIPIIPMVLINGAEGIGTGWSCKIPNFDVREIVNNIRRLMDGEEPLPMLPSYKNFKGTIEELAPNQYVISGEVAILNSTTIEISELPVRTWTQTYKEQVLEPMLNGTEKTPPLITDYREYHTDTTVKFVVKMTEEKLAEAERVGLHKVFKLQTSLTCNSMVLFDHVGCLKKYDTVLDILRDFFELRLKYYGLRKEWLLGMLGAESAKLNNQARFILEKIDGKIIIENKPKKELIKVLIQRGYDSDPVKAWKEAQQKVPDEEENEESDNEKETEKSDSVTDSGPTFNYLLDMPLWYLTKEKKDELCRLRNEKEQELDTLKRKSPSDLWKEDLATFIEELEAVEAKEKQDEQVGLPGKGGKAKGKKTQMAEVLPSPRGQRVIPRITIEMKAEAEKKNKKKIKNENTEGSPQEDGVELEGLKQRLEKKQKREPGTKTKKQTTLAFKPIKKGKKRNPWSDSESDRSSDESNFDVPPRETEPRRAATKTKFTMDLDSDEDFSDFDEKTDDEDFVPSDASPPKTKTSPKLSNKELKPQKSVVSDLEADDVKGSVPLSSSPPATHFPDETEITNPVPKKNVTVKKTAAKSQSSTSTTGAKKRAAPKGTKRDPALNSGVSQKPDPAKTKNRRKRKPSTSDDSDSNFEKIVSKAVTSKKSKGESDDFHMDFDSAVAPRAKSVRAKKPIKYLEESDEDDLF

Consider `CN(C)CCNC(=O)c1cccc2nc3c(nc12)-c1ccccc1C3=O`, for which the outcome in [1] was inactive. The IC50 in [2] came to 7.29 µM; in assay [3] it was 8.75 µM; in assay [4], 11 µM; in assay [5], 7.64 µM; in assay [6] it was 8.98 µM. Further, the “Ratio IC50” value in assay [7] is reported as 1.23; in assay [8] it was 1.03; in assay [9], 0.82; in [10] it was 1.18. Besides, in [11], the “topoisomerase 1 inhibition (active/inactive)” value is “Active”. In addition, the inhibition result in [12] is “Active”. Further, the “inhibition call (active/not active)” value in assay [13] was “Active”. Further, in assay [14], the “topoisomerase 2 inhibition (active/not active)” value is “inactive”.
Take `CN(C)CCCO/N=C1\c2ccccc2-c2nc3c(C(=O)NCCN4CCOCC4)cccc3nc21.Cl`: the outcome in [1] was Active. The IC50 in assay [2] turned out to be 0.99 µM; in [3], 9.69 µM; in [4] it was 9.78 µM; in assay [5] it was 5.94 µM; in assay [6], 11.5 µM. Moreover, the “Ratio IC50” value in [7] came out at 11.63; in assay [8], 1.19; in assay [9], 1.18; in [10], 1.94. In addition, in assay [11], the “topoisomerase 1 inhibition (active/inactive)” value is “Active”. Further, the inhibition result in assay [12] is “Active”. The “inhibition call (active/not active)” value in assay [13] is “Active”. In addition, the “topoisomerase 2 inhibition (active/not active)” value in assay [14] is “inactive”.
As for `CN(C)CCCO/N=C1\c2ccccc2-c2nc3c(C(=O)NCCN4CCCC4)cccc3nc21.Cl`, in [1], the result was Active. Moreover, the IC50 in assay [2] was determined as 0.45 µM; in assay [3], 5.69 µM; in assay [4], 0.68 µM; in assay [5], 0.82 µM; in [6] it was 7.89 µM. Moreover, the “Ratio IC50” value in assay [7] stood at 17.53; in assay [8], 1.39; in assay [9], 11.6; in assay [10], 9.62. The “topoisomerase 1 inhibition (active/inactive)” value in assay [11] is “Active”. Moreover, the inhibition entry in [12] is “Active”. Besides, the “inhibition call (active/not active)” value in assay [13] is “Active”. In [14], the “topoisomerase 2 inhibition (active/not active)” value is “Active”.
Consider `CN(C)CCCO/N=C1\c2ccccc2-c2nc3c(CN(C)C)cccc3nc21.Cl`, for which the outcome in [1] was Active. For the same compound, the IC50 in assay [2] was found to be 0.9 µM; in assay [3], 0.81 µM; in assay [4], 0.78 µM; in [5], 0.75 µM; in [6], 0.88 µM. Moreover, the “Ratio IC50” value in assay [7] is on record as 0.98; in assay [8], 1.09; in assay [9], 1.13; in [10], 1.17. Besides, the “topoisomerase 1 inhibition (active/inactive)” value in [11] was “Active”. In addition, in assay [12], the inhibition result was “Active”. For the same compound, in assay [13], the “inhibition call (active/not active)” value is “Active”. In addition, the “topoisomerase 2 inhibition (active/not active)” value in [14] is “inactive”.
Take `CN(C)CCCO/N=C1\c2ccccc2-c2nc3ccccc3nc21.Cl`: the result in [1] was inactive. Besides, the IC50 worked out at 7.01 µM in assay [2]; 7.19 µM in assay [3]; 8.63 µM in [4]; 5.38 µM in assay [5]; 19.9 µM in assay [6]. Further, the “Ratio IC50” value in assay [7] is on record as 2.83; in assay [8], 2.76; in assay [9] it was 2.3; in [10] it was 3.69. Moreover, the “topoisomerase 1 inhibition (active/inactive)” value in assay [11] was “Active”. For the same compound, in [12], the inhibition entry was “Active”. Moreover, the “inhibition call (active/not active)” value in assay [13] was “Active”. In addition, in assay [14], the “topoisomerase 2 inhibition (active/not active)” value is “inactive”.
For `CN(C)CCCO/N=C1\c2ccccc2-c2nc3c(CN4CCOCC4)cccc3nc21.Cl`, the outcome in assay [1] was inactive. Moreover, the IC50 in [2] is 9.97 µM; in assay [3] it was 6.93 µM; in assay [4] it was 9.92 µM; in assay [5] it was 6.78 µM; in assay [6] it was 73.5 µM. The “Ratio IC50” value in assay [7] is 7.37; in assay [8], 10.6; in [9], 7.41; in assay [10], 10.84. Besides, the “topoisomerase 1 inhibition (active/inactive)” value in [11] was “Active”. Also, the inhibition entry in assay [12] is “inactive”. In assay [13], the inhibition entry was “Active”. The “topoisomerase 2 inhibition (active/not active)” value in assay [14] is “inactive”.
Turning to `O=C1c2ccccc2-c2nc3c(C(=O)NCCN4CCCC4)cccc3nc21`, the outcome in [1] was inactive. Also, the IC50 in assay [2] was determined as 6.55 µM; in assay [3] it was 11.2 µM; in [4], 12 µM; in assay [5] it was 8.51 µM; in assay [6], 7.99 µM. Besides, the “Ratio IC50” value in [7] was determined as 1.22; in [8] it was 0.71; in [9], 0.67; in [10], 0.94. In addition, in [11], the “topoisomerase 1 inhibition (active/inactive)” value is “Active”. Besides, the inhibition result in [12] was “Active”. Moreover, the “inhibition call (active/not active)” value in assay [13] was “Active”. Besides, the “topoisomerase 2 inhibition (active/not active)” value in [14] is “inactive”.
In the case of `C(=N\OCCN1CCCC1)/c1cccc2nc3c(nc12)-c1ccccc1/C3=N\OCCN1CCCC1.Cl`, the result in [1] was Active. For the same compound, the IC50 in assay [2] was determined as 1.01 µM; in assay [3] it was 6.02 µM; in assay [4], 5.17 µM; in [5], 0.78 µM; in [6], 0.91 µM. Also, the “Ratio IC50” value is listed as 0.9 in [7], 0.15 in assay [8], 0.18 in assay [9] and 1.17 in assay [10]. In addition, in assay [11], the “topoisomerase 1 inhibition (active/inactive)” value is “Active”. For the same compound, the inhibition entry in assay [12] was “Active”. Moreover, the “inhibition call (active/not active)” value in assay [13] was “Active”. The “topoisomerase 2 inhibition (active/not active)” value in assay [14] was “Active”.
Consider `CN(C)CCCO/N=C1\c2ccccc2-c2nc3c(C(=O)NCCN(C)C)cccc3nc21.Cl`, for which the result in assay [1] was Active. The 50% inhibitory concentration (IC50) was 0.67 µM in assay [2]; 6.88 µM in [3]; 0.89 µM in assay [4]; 0.83 µM in [5]; 9 µM in assay [6]. For the same compound, the “Ratio IC50” value in assay [7] was 13.43; in assay [8] it was 1.31; in assay [9], 10.11; in [10] it was 10.84. The “topoisomerase 1 inhibition (active/inactive)” value in assay [11] was “Active”. Further, in [12], the inhibition entry was “Active”. In addition, the “inhibition call (active/not active)” value in assay [13] was “Active”. Also, the “topoisomerase 2 inhibition (active/not active)” value in assay [14] was “Active”.
As to `CN(C)CCCO/N=C1\c2ccccc2-c2nc3c(CN4CCCCC4)cccc3nc21.Cl`, the result in [1] was Active. Further, the IC50 in [2] was 0.66 µM; in assay [3], 0.83 µM; in assay [4] it was 0.91 µM; in assay [5], 0.63 µM; in [6] it was 0.89 µM. The “Ratio IC50” value stood at 1.35 in assay [7], 1.07 in assay [8], 0.98 in [9] and 1.41 in assay [10]. The “topoisomerase 1 inhibition (active/inactive)” value in assay [11] was “Active”. Besides, the inhibition result in assay [12] was “Active”. Also, the “inhibition call (active/not active)” value in assay [13] is “Active”. Also, the “topoisomerase 2 inhibition (active/not active)” value in assay [14] was “inactive”.
